This passage reports cytotoxicity results from ChEMBL document CHEMBL4513216, “Probing the Open Global Health Chemical Diversity Library for Multistage-Active Starting Points for Next-Generation Antimalarials” (ACS Infect Dis, 2020).

A short description of the data set: Toxicity liver stage against HepG2, at 10uM. The data set is classed as cell-based. Set-up: test concentration 10 uM, cell line HepG2-A16-CD81EGFP. Particulars: human, HepG2-A16-CD81EGFP cells; read-out: INHIBITION
In outline: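 Uninfected HepG2-A16-CD81EGFP cells, 3 × 10^3 per well, 1536-well, plated on prespotted compound at 10 μM final, parasite-free screening media added to match infected plates; puromycin 10 μM positive, DMSO 0.5% negative; run in parallel with 48 h PbLuc assay at 37 °C, 5% CO2; viability by CellTiter-Glo luminescence, normalized to controls.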
With `Cc1cc(N(C)C)nc(N2CCCC2c2ccccn2)n1` (configuration not stated), the cytotoxicity at 10 µM was 3.16%.
On to `Cc1ccc(C(=O)N2CCCC(c3cc(C(F)(F)F)[nH]n3)C2)o1` (configuration not stated), for which the cytotoxicity at 10 µM amounted to 5.77%.
The figure for `O=C(C1CCS(=O)(=O)CC1)N1CCC(c2ccc(F)cc2)C1` (configuration not stated) is -60.1%; for `CCN1CC(=O)c2sc(NC(C)C)nc2C1` it is -10.6%.
The figure for `COc1cc(CNC(C)Cn2cccn2)cc(Cl)c1OC` (configuration not stated) is -1.14%; for `O=C1COC2(CCN(c3ncccn3)CC2)CN1` it is 12.9%.
With `Cc1cc(CN2CCN(C(=O)CCCc3nc(C(C)C)no3)CC2)on1`, the cytotoxicity at 10 µM was -9.05%.
The value for `Cc1cnc(-c2nc(C3CCN(Cc4ccccc4C)CC3)no2)cn1` was 4.08%; that for `CCn1cc(NC(=O)NCCN2CCc3ccccc3C2)cn1` was -2.87%.
On to `COCCN1C[C@@H]2CN(c3cnccn3)C[C@@H]2C1=O`, for which the cytotoxicity at 10 µM is -104%.
The value for `CC[C@@]1(O)CCN(C(=O)c2ccsc2)C[C@H]1O` was -9.35%.
Consider `c1cncc(CN2CC[C@H]3O[C@@H](COCC4CCOCC4)CC[C@H]32)c1`, for which the cytotoxicity at 10 µM is -73.5%.
In the case of `CSc1nnc(CNC(=O)Nc2ccccc2Br)n1C`, the cytotoxicity at 10 µM is 1.31%.
The value for `Cc1ccc(C(=O)N(Cc2ccc(F)cc2)C2CC2)c(=O)[nH]1` was -1.4%; that for `O=C(NCCCN1CCc2ccccc2C1)c1cccnc1O` was -3.49%.
The figure for `CC(C)c1cccc(NC(=O)N2CC(N(C)C)C2)c1` is 9.12%; for `Cc1cc(C)c(C(=O)N2CCC3(CCCNC3)C2)cc1C` (configuration not stated) it is 2.52%; for `Cc1ccc(C(=O)N(C)CC(=O)N2CCCC2)c(C)c1` it is -0.705%.
The figure for `O=C(Cn1cc(C(=O)O)cn1)Nc1c(Cl)cccc1Cl` is 1.57%; for `Cc1ccc(O)c(CNC2CCCN(Cc3noc(C4CC4)n3)C2)n1` (configuration not stated) it is -5.59%; for `Cc1[nH]ccc1C(=O)N1CCC(c2nnc(Cn3cccn3)n2C)CC1` it is -11.5%.
For the compound `CC(C)(NC(=O)c1coc(COc2cccc(F)c2)n1)C(N)=O`, the cytotoxicity at 10 µM was -136%.
The figure for `CCn1nc2c(cc1=O)CN(Cc1cc(C)on1)CC2` is 0.341%; for `O=C(NCCc1nc2ccccc2s1)c1coc(CN2CCOCC2)c1` it is -5.69%; for `COc1ccc(Br)cc1CCC(=O)N1CCCC1` it is -4.2%.
The figure for `CCOC(=O)N1CCN(c2nc(N)c3ccccc3n2)CC1` is -5.52%; for `C=C(Br)CN(C)C1CCN(CCc2ccccn2)CC1` it is 0.953%; for `O=C(Nc1cn[nH]c1)N1CCN(CCSc2ccccc2)CC1` it is 4.32%.
The figure for `COc1ccc2c(c1)CN(Cc1ccco1)C(=O)CCN2` is -2.59%.
For `Cc1csc2cc(C(=O)NC3CCCC3)cnc12`, the cytotoxicity at 10 µM amounted to 3.13%.
Take `CCN1Cc2c(C(=O)NC)ncn2-c2ccccc2S1(=O)=O`: the cytotoxicity at 10 µM is -73%.
The value for `CN(C)S(=O)(=O)N1CCCC1C(=O)N1CCSCC1` (configuration not stated) was 6.67%.
The value for `Nc1ccc(C(=O)N2CCCC(c3nccn3Cc3cscn3)C2)cn1` (configuration not stated) was -4.92%.
As for `COCC1CN(C(=O)COc2ccc(C)cc2)Cc2cn(C)nc21` (configuration not stated), the cytotoxicity at 10 µM stood at 2.49%.
The figure for `Cc1nc(CN2C[C@@H]3CN(C(=O)c4cnccn4)C[C@@H]3C2)cs1` is -8.97%.
In the case of `CC(=O)N1CCCn2c(nc(CNS(=O)(=O)C3CC3)cc2=O)C1`, the cytotoxicity at 10 µM was determined as 2.71%.
The figure for `O=C(C1CC1)N(Cc1ccc2cc[nH]c2c1)C1CC1` is -2.98%; for `Cc1cc(CN(C)CC2CC(C3CCCCC3)=NO2)no1` (configuration not stated) it is 22.4%; for `Cc1ccc(CC(=O)N2CCOCC2c2ncon2)cc1` (configuration not stated) it is -2.03%.
On to `CCc1noc(C)c1C(=O)N(C)Cc1ncc(C)c(OC)c1C`, for which the cytotoxicity at 10 µM was -1.06%.
The value for `O=C(NC[C@@H]1C[C@@H]2CN(C(=O)CO)C[C@H]2O1)c1ccsc1` was -96.5%.
For the compound `Cc1ccc(C(=O)N2CCSCC2)cc1NC(=O)Cn1cncn1`, the cytotoxicity at 10 µM is -11.1%.
The figure for `CCn1ncnc1C(C)NC(=O)COc1ccc(Cl)cc1Cl` (configuration not stated) is 2.8%; for `Cc1nn(C)c(C)c1C1CCCN1Cc1cn2ccsc2n1` (configuration not stated) it is -51.6%.
The figure for `CO[C@@H]1CN(c2ccccc2)S(=O)(=O)[C@@]12CCN(C(=O)N(C)C)C2` is 10.1%; for `Cc1ccc(-c2ncc(C(=O)N3CCC[C@H](N)C3)c(O)n2)cc1` it is -7.14%; for `CCCc1nnsc1C(=O)NCC(O)c1ccoc1` (configuration not stated) it is 4.25%.
The figure for `FC(F)(F)c1nnc2n1CCN(c1nc(C3CC3)ns1)C2` is 8.21%; for `O=C(Nc1ccccc1Cn1cncn1)C1CCN(C2CCCCC2)C1` (configuration not stated) it is -5.14%.
Regarding `O=S(=O)(C1CC1)N1CCOC2(CCCN(Cc3ccccn3)C2)C1` (configuration not stated), the cytotoxicity at 10 µM is -0.78%.
Turning to `CC(=O)N1CCc2c(nc(N(C)C)nc2NCCc2cccs2)C1`, the cytotoxicity at 10 µM was -54%.
The value for `COc1ccc2c(OCC(=O)NCC(F)(F)F)ccnc2c1` was -3.88%; that for `O=C(O)C(c1ccc2[nH]ccc2c1)N1CCOCC1` (configuration not stated) was 13.1%.
The figure for `CCNC(=O)[C@@H]1C[C@H](NC(=O)c2cc(CC)n[nH]2)CN1Cc1ccsc1` is -5.92%; for `CC(NCC(=O)N(C)C1CC1)c1ccc(S(C)(=O)=O)c(F)c1` (configuration not stated) it is 6.27%.
The value for `COc1ccc(OC2CCN(C(=O)CCc3n[nH]c(C)n3)CC2)cc1` was 4.66%.
On to `CN(c1cccc2ccccc12)S(=O)(=O)c1cc(C(=O)O)cs1`, for which the cytotoxicity at 10 µM was -2.88%.
The figure for `Cc1nccc(C(=O)N2CCCN(Cc3cnn(C(C)C)c3)CC2)n1` is -0.239%; for `Cc1noc(C2CCN(C(=O)CN(C)c3ccc(Cl)cn3)CC2)n1` it is -6.98%; for `O=C(CCC1CC1)N1CCC(n2cc(C3(O)CCCC3)nn2)CC1` it is 9.4%.
The value for `CN(C)c1nccc(C2CN(c3cnccn3)CCO2)n1` (configuration not stated) was 7.95%; that for `CCCOc1cc(CNC(=O)Nc2ccccn2)ccn1` was -2.25%; that for `Cc1cc(C)n(CC2CCCN2C(=O)c2c[nH]c3ncccc23)n1` (configuration not stated) was -0.808%.
The value for `Cc1cnn(CC2CCCCN2CC(=O)NCc2ccccn2)c1` (configuration not stated) was -6.16%; that for `O=C(O)c1cnc(N2CCCC2)nc1COc1ccc(F)cc1` was -1.14%.
For the compound `COc1ccc(CNC(=O)c2nc3c(s2)CCN(C(C)=O)CC3)cc1`, the cytotoxicity at 10 µM was -76.6%.
As for `O=C(Nc1nnc(C(F)F)s1)NC(CCO)c1cccs1` (configuration not stated), the cytotoxicity at 10 µM was -3.44%.
The figure for `c1cncc(COCc2nnc3n2CCN(Cc2cccs2)C3)c1` is 0.399%; for `CCCN1C(=O)[C@@H]2CC[C@H]1CN(S(=O)(=O)c1cccc(Cl)c1)C2` it is -2.78%.
The value for `CCCn1c(C)cc(C(=O)CN2C(=O)c3ccccc3CS2(=O)=O)c1C` was -1.94%; that for `CN(C)C(C(=O)N1Cc2ccccc2C1)c1ccccc1F` (configuration not stated) was -1.91%.
The figure for `COc1ccnc(CN2CCC(O)(c3ccc(C)cn3)CC2)c1OC` is -138%.
